How the values were obtained:
Type in all cases: functional, cell-based
Conditions in all cases: Homo sapiens
[1] = test system: SK-MEL-28; experiment: Compound was evaluated for cytotoxicity against SK-MEL-28 (melanoma) cell line
[2] = test system: SNB-7; experiment: Compound was evaluated for cytotoxicity against SNB-7 (CNS) cell line
[3] = test system: NCI-H23; experiment: Compound was evaluated for cytotoxicity against NCI-H23 (lung) cell line
[4] = test system: DLD-1; experiment: Compound was evaluated for cytotoxicity against DLD-1(colon) cell line
[5] = test system: CCRF-CEM; experiment: Compound was evaluated for cytotoxicity against CCRF-CEM (leukemia) cell line
Method in brief: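 Human leukemia CEM cells grown in culture and exposed to the nucleosides. In one set of runs the adenosine deaminase inhibitor 2′-deoxycoformycin was also present during the incubation.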

[6] = test system: CAKI-1; experiment: Compound was evaluated for cytotoxicity against CAKI-1(renal) cell line

Nc1nc(N)c2ncn(C3SC(CO)C(O)C3O)c2n1 (centres undefined)
IC50 [1]: 0.34 µM | IC50 [2]: 1 µM | IC50 [3]: > 25 µM | IC50 [4]: > 25 µM | IC50 [5]: 0.34 µM | IC50 [6]: 20 µM

Nc1nc(F)nc2c1ncn2[C@H]1S[C@H](CO)[C@@H](O)[C@@H]1O
IC50 [1]: > 100 µM | IC50 [2]: > 100 µM | IC50 [3]: > 100 µM | IC50 [4]: > 100 µM | IC50 [5]: > 130 µM | IC50 [6]: 20 µM

Nc1nc(F)nc2c1ncn2[C@@H]1S[C@H](CO)[C@@H](O)[C@@H]1O
IC50 [1]: > 90 µM | IC50 [2]: > 90 µM | IC50 [3]: > 90 µM | IC50 [4]: > 90 µM | IC50 [5]: 30 µM | IC50 [6]: 10 µM

Nc1nc(O)c2ncn(C3SC(CO)C(O)C3O)c2n1 (centres undefined)
IC50 [1]: 1.1 µM | IC50 [2]: 1.1 µM | IC50 [3]: > 20 µM | IC50 [4]: > 20 µM | IC50 [5]: 0.57 µM | IC50 [6]: 14 µM

Reference: ChEMBL document CHEMBL1131122, “Synthesis and biological activity of certain 4'-thio-D-arabinofuranosylpurine nucleosides” (J Med Chem, 1998)
